{"source": "ChEMBL document CHEMBL1147092", "about": "“Pharmacokinetic/pharmacodynamic factors influencing emergence of resistance to linezolid in an in vitro model” (Antimicrob Agents Chemother, 2007)", "key": {"[1]": {"tested_on": "Staphylococcus aureus", "assay": "Bactericidal activity against vancomycin-intermediate Staphylococcus aureus Mu50 assessed as reduction of CFU using in vitro PK/PD model with 120 mg/24 hr continuous infusion simulated regimen after 48 hrs", "type": "functional", "how_it_was_run": "(§1)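 Flow-through in vitro PK/PD model in BHI broth at 37°C, 5-h half-life (Vd 290 ml); exponential-phase inoculum 10^6 CFU/ml, duplicates with growth controls. […] Viable counts by saline dilution, plating on nutrient agar, 37°C 24 h; bactericidal = >3-log10 CFU/ml drop.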"}, "[2]": {"tested_on": "Staphylococcus aureus", "assay": "Bactericidal activity against methicillin-resistant Staphylococcus aureus ATCC 43300 assessed as reduction of CFU using in vitro PK/PD model with human dosage regimen 600 mg every 12 hrs after 24 hrs", "type": "functional", "how_it_was_run": "(§2)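 Flow-through central chamber of BHI broth at 37°C, with pumped clearance set for a 5-h half-life (volume of distribution 290 ml). Exponential-phase inoculum was 10^6 CFU/ml, in duplicate, with growth controls. Samples taken 0–72 h were diluted in saline, plated on nutrient agar and incubated 37°C for 24 h; quantification limit 50 CFU/ml. Drug levels were checked by HPLC. Reduction is the log10 CFU/ml fall.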"}, "[3]": {"tested_on": "Staphylococcus aureus", "assay": "Bactericidal activity against vancomycin-intermediate Staphylococcus aureus Mu50 assessed as reduction of CFU using in vitro PK/PD model with human dosage regimen 600 mg every 12 hrs after 24 hrs", "type": "functional", "how_it_was_run": "as §1"}, "[4]": {"tested_on": "Enterococcus faecium", "assay": "Bactericidal activity against vancomycin-resistant Enterococcus faecium ATCC 700221 assessed as reduction of CFU using in vitro PK/PD model with 120 mg/24 hr continuous infusion simulated regimen after 48 hrs", "type": "functional", "how_it_was_run": "as §2"}, "[5]": {"tested_on": "Staphylococcus aureus", "assay": "Area under population analysis profile for vancomycin-intermediate Staphylococcus aureus Mu50 using in vitro PK/PD model relative to growth control with 120 mg/24 hrs continuous infusion regimen after 72 hrs", "type": "functional"}, "[6]": {"tested_on": "Staphylococcus aureus", "assay": "Antibacterial activity against methicillin-resistant Staphylococcus aureus ATCC 43300 using in vitro PK/PD model with 120 mg/24 hr continuous infusion simulated regimen after 72 hrs", "type": "functional", "conditions": "ATCC 43300, 72 h"}, "[7]": {"assay": "Half life for simulated intermittent-dosage regimen at 600 mg every 12 hrs using in vitro PK/PD model"}, "[8]": {"tested_on": "Staphylococcus aureus", "assay": "Area under population analysis profile for methicillin-resistant Staphylococcus aureus using in vitro PK/PD model relative to growth control with 120 mg/24 hrs continuous infusion regimen after 72 hrs", "type": "functional", "how_it_was_run": "(§3)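 Bacteria recovered after 72 h of a 2.0-μg/ml continuous infusion in a flow-through BHI model (duplicates). 50 μl of a 0.5 McFarland suspension or dilutions were spiral-plated on BHI agar with linezolid 0–5 μg/ml and incubated 35°C for 48 h; counting limit 20 CFU/ml. Area under the log10 CFU/ml vs concentration curve (trapezoidal) is compared with the 72-h growth control.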"}, "[9]": {"tested_on": "Staphylococcus aureus", "assay": "Bactericidal activity against heteroresistant vancomycin-intermediate Staphylococcus aureus Mu3 assessed as reduction of CFU using in vitro PK/PD model with human dosage regimen 600 mg every 12 hrs after 24 hrs", "type": "functional", "how_it_was_run": "as §2"}, "[10]": {"tested_on": "Enterococcus faecium", "assay": "Antibacterial activity against vancomycin-resistant Enterococcus faecium ATCC 700221 by microdilution method", "type": "functional", "how_it_was_run": "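Standard broth microdilution in cation-adjusted Mueller-Hinton broth, run in four replicates at baseline. Before testing, the strain was held at −80°C in tryptone soy broth with 20% glycerol and subcultured on horse blood agar for 24 h at 35°C.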"}, "[11]": {"tested_on": "Enterococcus faecium", "assay": "Bactericidal activity against vancomycin-resistant Enterococcus faecium ATCC 700221 assessed as reduction of CFU using in vitro PK/PD model with human dosage regimen 600 mg every 12 hrs at 24 hrs", "type": "functional", "how_it_was_run": "as §2"}, "[12]": {"tested_on": "Enterococcus faecium", "assay": "Area under population analysis profile for vancomycin-resistant Enterococcus faecium ATCC 700221 using in vitro PK/PD model relative to growth control with 120 mg/24 hrs continuous infusion regimen after 72 hrs", "type": "functional", "how_it_was_run": "as §3"}, "[13]": {"tested_on": "Staphylococcus aureus", "assay": "Area under population analysis profile for heteroresistant vancomycin-intermediate Staphylococcus aureus Mu3 using in vitro PK/PD model relative to growth control with 120 mg/24 hrs continuous infusion regimen after 72 hrs", "type": "functional", "how_it_was_run": "as §3"}, "[14]": {"assay": "Half life for simulated intermittent-dosage regimen at 120 mg every 12 hrs using in vitro PK/PD model"}, "[15]": {"tested_on": "Staphylococcus aureus", "assay": "Antibacterial activity against heteroresistant vancomycin-intermediate Staphylococcus aureus Mu3 using in vitro PK/PD model with 120 mg/24 hr continuous infusion simulated regimen after 72 hrs", "type": "functional", "conditions": "Mu3, 72 h"}, "[16]": {"tested_on": "Staphylococcus aureus", "assay": "Bactericidal activity against vancomycin-intermediate Staphylococcus aureus Mu50 assessed as reduction of CFU using in vitro PK/PD model with human dosage regimen 120 mg every 12 hrs after 24 hrs", "type": "functional", "how_it_was_run": "as §2"}}, "data": [{"smiles": "CC(=O)NC[C@H]1CN(c2ccc(N3CCOCC3)c(F)c2)C(=O)O1", "note": "[LINEZOLID]", "values": [{"measurement": "log10CFU/ml", "setting": "[1]", "value": ">3"}, {"measurement": "log10CFU/ml", "setting": "[2]", "value": 3.9}, {"measurement": "log10CFU/ml", "setting": "[3]", "value": 3.3}, {"measurement": "log10CFU/ml", "setting": "[4]", "value": ">3"}, {"measurement": "AUPAP", "setting": "[5]", "value": 90.2, "unit": "%"}, {"measurement": "MIC", "setting": "[6]", "value": "≥ 8", "unit": "µg/mL"}, {"measurement": "half-life at 12 h", "setting": "[7]", "value": 5.32, "unit": "h"}, {"measurement": "AUPAP", "setting": "[8]", "value": 178, "unit": "%"}, {"measurement": "log10CFU/ml", "setting": "[9]", "value": 3.1}, {"measurement": "MIC", "setting": "[10]", "value": 2, "unit": "µg/mL"}, {"measurement": "log10CFU/ml", "setting": "[11]", "value": 3.8}, {"measurement": "AUPAP", "setting": "[12]", "value": 40, "unit": "%"}, {"measurement": "AUPAP", "setting": "[13]", "value": 70.2, "unit": "%"}, {"measurement": "half-life at 12 h", "setting": "[14]", "value": 5.32, "unit": "h"}, {"measurement": "MIC", "setting": "[15]", "value": "≥ 8", "unit": "µg/mL"}, {"measurement": "log10CFU/ml", "setting": "[16]", "value": ">3"}]}]}
